High-throughput results deposited in PubChem BioAssay by several laboratories.
An excerpt weighted towards active compounds, which were near 3.8% of everything screened.
rCAG binder = r(CAG) repeat RNA binding; TO-PRO-1 dye displacement fluorescence; inhibition, % at 3 µM; 370,000 compounds, 1.3% hits; AID 651821;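 active means inhibition above the plate cutoff, the mean of all test compounds on that plate plus 3 SD, cut at about 35% in these data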;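 further: 0% = DMSO alone and 100% = 100 µM mitoxantrone as full dye displacement; higher means more dye released from RNA so lower well fluorescence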
Granule exo inh = blocks lytic granule exocytosis; AID 651702; inhibition, % at 10 µM; TALL-104 LAMP-1 surface exposure, flow cytometry; cells stimulated with thapsigargin and PMA; 360,000 compounds, 0.66% hits;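 active means inhibition above about 55%, limit read from the data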
Beta2AR agonist = activates human beta-2 adrenergic receptor causing internalization. P07550. Am2.2-beta2AR cells, FAP receptor internalization, flow cytometry. response, % (no concentration beside the values). 340,000 compounds, 0.43% hits;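 active means response above a set limit, near 3 SD of response in nonfluorescent compounds, cut at about 42% in these data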
Target sequence (P07550 whole entry, looked up): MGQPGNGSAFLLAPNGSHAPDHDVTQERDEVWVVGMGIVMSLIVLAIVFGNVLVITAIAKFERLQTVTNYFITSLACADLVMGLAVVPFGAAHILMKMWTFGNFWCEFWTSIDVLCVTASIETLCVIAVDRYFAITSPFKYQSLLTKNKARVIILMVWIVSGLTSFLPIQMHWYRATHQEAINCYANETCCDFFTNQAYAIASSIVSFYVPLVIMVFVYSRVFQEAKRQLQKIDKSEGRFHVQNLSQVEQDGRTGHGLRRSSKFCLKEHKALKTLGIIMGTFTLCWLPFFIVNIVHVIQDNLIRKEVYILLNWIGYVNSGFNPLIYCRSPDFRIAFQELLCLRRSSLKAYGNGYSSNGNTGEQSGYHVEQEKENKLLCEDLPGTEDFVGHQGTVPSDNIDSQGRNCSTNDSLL
V-ATPase pH = alters yeast V-ATPase proton transport | S. cerevisiae, pHLuorin cytosolic pH fluorescence | 350,000 compounds, 0.37% hits | response, % at 10 µM; in the data active means response mostly above about 7.3%, no sharp cut-off; inactive means mostly below about 5.4%; further: actives read high
MPTP inh = permeability transition pore inhibition. isolated mouse mitochondria, Ca2+ swelling absorbance, 30 min. inhibition, % at 10 µM. 360,000 compounds, 1.4% hits;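 active means inhibition of 50% or more, scaled per plate between neutral and stimulator controls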;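 further: 0% = DMSO wells given calcium and 100% = 1 mM EGTA wells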
T cell HTS = modulates CD8 T cell binding to vesicles. 2C CD8+ T cell-vesicle binding, flow cytometry; active compounds read low. response (vesicle binding), % at 7 µM. 330,000 compounds, 0.068% hits. AID 2052;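 active means response, share of CD8 T cells binding vesicles, and their 90th percentile fluorescence all below set limits, cut at about 80% in these data, passing the limit was not always enough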;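 further: values below 100% mean blocked vesicle binding to the CD8+ T cells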
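incubation = binding step 1.5 h, 37 °C, antibody labelling 20 min, ice | test system = 2C mouse CD8+ T cells | read-out basis = percent CD8+ FL2 mean versus row control | controls = Peptide-free naked vesicles (low) and QL9 vesicles with 0.7% DMSO vehicle (high) | detection = flow cytometry of vesicle-bound cells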
MPTP counter = membrane potential counter-screen of mitochondrial pore inhibitors | shares compounds with MPTP inh | isolated mitochondria, Rhodamine 123 fluorescence | inhibition, % at 10 µM | 5,000 compounds, 78% hits | AID 624504; in the data active means inhibition above about 22%;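 further: 0% = DMSO vehicle and 100% = positive control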
MPTP abs DR = dose response confirmation of mitochondrial permeability transition pore inhibitors; AID 651561; isolated mitochondria swelling, absorbance; 780 compounds, 58% hits; IC50, µM; shares compounds with MPTP inh; in the data active means IC50 below about 20 µM
MPTP cs DR = MPTP inhibitor counter-screen activity, dose response; shares compounds with MPTP inh; isolated mitochondria counterscreen, fluorescence read-out; IC50, µM; 780 compounds, 49% hits; AID 651564; in the data active means IC50 below about 80 µM
The depositor's hits bear a star; i = inactive; . = no result shown.

SMILES | rCAG binder | Granule exo inh | Beta2AR agonist | V-ATPase pH | MPTP inh | T cell HTS | MPTP counter | others
Clc1ccc(-c2cc(-c3nnc4sc(Cc5cccs5)nn34)[nH]n2)cc1 | 24 | . | . | . | . | . | .
COc1ccc(C2C(C(=O)N3CCOCC3)CC(=O)N2c2ccc(OC)cc2)cc1 (configuration not stated) | 3 | . | . | . | . | . | .
CC(NC(=S)Nc1ccc(S(=O)(=O)N2CCOCC2)cc1)C1CC2CCC1C2 (configuration not stated) | 5 | 0 | -5 | 4 | 93* | 447 | 92*
O=C(CSc1ncnc2c1sc1ccccc12)Nc1ccc(Br)cc1 | 4 | 15 | 0 | 0 | 54* | 225 | 37*
Cc1ccc(S(=O)(=O)NCCC2=CCCCC2)cc1 | -6 | 3 | 0 | 2 | -1 | . | .
COCCN(CCOC)S(=O)(=O)c1ccc(C(=O)Nc2nc(-c3ccccc3)c(C(=O)c3ccccc3)s2)cc1 | 7 | 4 | 0 | 6 | 2 | 164 | .
O=C(Nc1ccc(Oc2cccc(C(F)(F)F)c2)nc1)c1cccs1 | -3 | 3 | -7 | 4 | 50* | 196 | 57*
COc1ccc(NC(=O)Nc2nnc(Cc3ccc(OC)c(OC)c3)s2)cc1 | 28 | -10 | 6 | 1 | -2 | 182 | .
Cc1sc2ncnc(N3CCN(CCOc4ccc(Cl)cc4)CC3)c2c1C | -2 | 3 | 0 | 0 | 100* | 452 | 102*
Cc1sc(NC(=O)/C=C/c2ccco2)c(C(=O)OC(C)C)c1C | 16 | -3 | -8 | 6 | 52* | 639 | 1 | MPTP abs DR=>100;MPTP cs DR=>80
CC(C)c1c(O)ccc2c1CC[C@H]1C(C)(C)CCC[C@]21C | 2 | 6 | 18 | -7 | 98* | . | 11 | MPTP abs DR=i;MPTP cs DR=16*
CCCCN1CN2CCc3ccccc3C2CS1(=O)=O (configuration not stated) | -1 | . | . | . | . | . | .
COc1ccc(S[C@]2(C(=O)N(C)C)CC(=O)N(S(=O)(=O)c3ccc(F)cc3)[C@@H]2c2ccc(OC)cc2)cc1 | 11 | . | . | . | . | . | .
C=C(C)Cn1c(SCC)nc2ccccc2c1=O | -1 | -6 | -7 | 1 | 4 | 237 | .
Cn1c(NCc2c(O)ccc3ccccc23)nc2ccccc21 | 11 | 4 | -5 | -5 | 51* | 348 | 45*
CC(C)COc1ccc(C(=O)OC2CC(C)(C)OCC2CN(C)C)cc1 (configuration not stated) | -10 | 14 | 12 | 0 | 68* | 818 | -8 | MPTP abs DR=12*;MPTP cs DR=>80
CCCCOC(=O)Nc1ccc(S(=O)(=O)Nc2nccs2)cc1 | 8 | 4 | 2 | 1 | 1 | 253 | .
COC(=O)C1CN(Cc2ccccc2)CCS(=O)(=O)N1Cc1cn(Cc2ccc(F)cc2)nn1 (configuration not stated) | 0 | . | . | . | . | . | .
Cc1cnc(NC(=O)Cc2ccc(Br)cc2)s1 | 5 | -19 | -11 | -2 | 4 | 420 | .
CCOC(=O)c1nc(NNC(=O)c2ccc([N+](=O)[O-])cc2)sc1C | 37* | 14 | 5 | -1 | 78* | 136 | 67*
CC(C)CCCCCCNC(=S)Nc1ccc(S(=O)(=O)N2CCOCC2)cc1 | 10 | 4 | -2 | -5 | 84* | 245 | 83*
O=C(CN1C(=O)/C(=C/c2ccc(C(F)(F)F)cc2)Sc2ccccc21)NCCCN1CCOCC1 | -7 | 6 | 6 | -1 | 0 | 194 | .
CCN1/C(=C/c2ccc3cc(C)ccc3[n+]2CC)Sc2cc(C)c(C)cc21 | -9 | 57* | i | 4 | 106* | . | 93*
O=C(NCc1ccccc1F)Nc1ccc([N+](=O)[O-])cc1 | -1 | 3 | -5 | -1 | 94* | 158 | 89*
Cc1cc(C)c(NC(=S)NC(NC(=O)c2ccccc2)C(Cl)(Cl)Cl)c(C)c1 (configuration not stated) | 8 | -2 | 10 | -7 | 76* | 540 | 84*
SMILES | rCAG binder | Granule exo inh | Beta2AR agonist | V-ATPase pH | MPTP inh | T cell HTS | MPTP counter | others
Cc1csc2ncnc(NCCc3ccccn3)c12 | 5 | -2 | -8 | -5 | 87* | 159 | 70*
CCOC(=O)c1ccc(N2CCN(c3ccccc3F)CC2)c(NC(=O)Nc2cccc(OC)c2)c1 | 14 | 3 | 7 | -1 | 78* | 204 | 84*
Nc1cc2ccccc2cc1NS(=O)(=O)N1CCCCC1 | 7 | . | . | . | . | . | .
CCCN(CCC)S(=O)(=O)c1ccc(C(=O)Nc2nc(-c3ccccc3)c(C(=O)OCC)s2)cc1 | 2 | 0 | -2 | -1 | 80* | 259 | 5 | MPTP abs DR=14*;MPTP cs DR=12*
COC(=O)[C@]12C[C@H](CC(=O)NCc3cccc(C(F)(F)F)c3)C(=O)N(Cc3ccc4c(c3)OCO4)C1=C[C@H](C(C)C)O[C@@H]2C1CC1 | 3 | . | . | . | . | . | .
COc1ccc(OC)c(CN2C(=O)CCCC2(C)c2nnnn2C2CCCC2)c1 (configuration not stated) | 1 | . | . | . | . | . | .
Cc1cc(C)nc(N2CCC(C(=O)N(C)CCc3ccccc3)CC2)n1 | -3 | . | . | . | . | . | .
COCCCNC(=S)N1CCN(c2nc(-c3ccc(Cl)cc3)cs2)CC1 | 4 | 3 | . | -3 | 76* | . | 78*
Cc1sc2nc(COC(=O)CNC(=O)c3cc(F)ccc3F)[nH]c(=O)c2c1C | 1 | . | . | . | . | . | .
O=C(NCc1nc(-c2ccc(C(F)(F)F)cc2)no1)Nc1cc(Cl)cc(Cl)c1 | 5 | 1 | 11 | 1 | 84* | 207 | 70*
CN1CCN(c2ccc(NC(=S)NC(=O)c3cccc4c(Cl)cccc34)cc2)CC1 | 3 | 32 | 26 | -1 | 91* | 392 | -8
CC(C)(C)n1ncc2c(=O)n(Cc3cccc(Cn4cnc5c(cnn5C(C)(C)C)c4=O)c3F)cnc21 | 1 | 47 | -10 | 0 | 95* | 443 | 87*
CCCc1ccc(Oc2cn[nH]c2-c2ccc(O)cc2O)cc1 | 13 | 1 | 2 | -1 | 64* | 729 | 39*
O=C(CSc1nc2cc(Cl)ccc2o1)Nc1ccc(N2CCOCC2)cc1 | . | -2 | 5 | -2 | 51* | 350 | 68*
Cc1ccccc1CN1C(=O)/C(=C\c2ccc(C(=O)NCCN3CCOCC3)cc2)Sc2ccccc21 | 3 | 17 | 9 | -3 | -2 | 239 | .
O=C(Nc1ccc(Cl)cc1)Nc1ccc2c(c1)N1CCN=C1S2 | 24 | 15 | 36 | 8 | 93* | 309 | 77*
CCOC(=O)[C@]12CCCCC/C=C\1N(Cc1ccc(OC)cc1)C(=O)[C@H]2CC(=O)N1CCCC1 | 2 | . | . | . | . | . | .
